pEC50, pKi: −log10 of the molar value.
Columns and labels:
Cannabinoid receptor 1 [1] = molecular target: T1, Cannabinoid receptor 1 (Homo sapiens, UniProt P21554); test: Displacement of [3H]-CP55940 from human recombinant CB1 receptor expressed in CHO-K1 cell membrane measured after 3 hrs by scintillation spectrometry; format: cell membranes; details: for pKi: read-out: Ki; for Ki: read-out: pKi (converted)
Cannabinoid receptor 2 [2] = molecular target: T2, Cannabinoid receptor 2 (Homo sapiens, UniProt P34972); test: Displacement of [3H]-CP55940 from human recombinant CB2 receptor expressed in CHO-K1 cell membrane measured after 3 hrs by scintillation spectrometry; format: cell membranes; details: for pKi: read-out: Ki; for Ki: read-out: pKi (converted)
T2 sequence (P34972 whole entry): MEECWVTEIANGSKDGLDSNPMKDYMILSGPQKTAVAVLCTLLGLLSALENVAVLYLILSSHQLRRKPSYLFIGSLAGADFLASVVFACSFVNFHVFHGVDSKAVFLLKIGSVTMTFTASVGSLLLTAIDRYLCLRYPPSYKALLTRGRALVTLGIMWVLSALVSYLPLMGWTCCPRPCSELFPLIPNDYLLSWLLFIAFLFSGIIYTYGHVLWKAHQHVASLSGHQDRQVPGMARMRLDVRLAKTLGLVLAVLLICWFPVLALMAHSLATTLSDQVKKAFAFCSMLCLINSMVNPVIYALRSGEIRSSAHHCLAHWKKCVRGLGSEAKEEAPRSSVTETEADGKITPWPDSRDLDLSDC

Cannabinoid receptor 1 [3] = molecular target: T1, Cannabinoid receptor 1; test: Displacement of [3H]-CP55940 from human recombinant CB1 receptor expressed in CHO-K1 cell membrane at 1 uM measured after 3 hrs by scintillation spectrometry; format: cell membranes
Cannabinoid receptor 2 [4] = molecular target: T2, Cannabinoid receptor 2; test: Displacement of [3H]-CP55940 from human recombinant CB2 receptor expressed in CHO-K1 cell membrane at 1 uM measured after 3 hrs by scintillation spectrometry; format: cell membranes
Cannabinoid receptor 1 [5] = molecular target: T1, Cannabinoid receptor 1; test: Agonist activity at human recombinant CB1 receptor expressed in CHO-K1 cell membrane assessed as increase in GTPgammaS binding at 1 uM pretreated for 30 mins followed by [35S]GTPgammaS addition for 90 mins by [35S]GTP-gammaS binding assay relative to CP55940; format: functional, cell membranes; details: time 120.0 min
In short: (§1)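 Membranes (5 μg) from PathHunter CHOK1 cells stably expressing hCB1 or hCB2 pre-incubated 30 min at room temperature with test ligand at 1 μM final, 1 μM GDP and 5 μg saponin in Tris-HCl pH 7.4, MgCl2, NaCl, EDTA, BSA, DTT. [35S]GTPγS (0.3 nM final) was then added for 90 min at 25 °C. Filtration on GF/B. Emax given relative to CP55,940 (100%), two experiments in duplicate.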

Cannabinoid receptor 2 [6] = molecular target: T2, Cannabinoid receptor 2; test: Agonist activity at human recombinant CB2 receptor expressed in CHO-K1 cell membrane assessed as increase in GTPgammaS binding at 1 uM pretreated for 30 mins followed by [35S]GTPgammaS addition for 90 mins by [35S]GTP-gammaS binding assay relative to CP55940; format: functional, cell membranes; details: time 120.0 min; in short: as §1
Cannabinoid receptor 1 [7] = molecular target: T1, Cannabinoid receptor 1; test: Agonist activity at human recombinant CB1 receptor expressed in CHO-K1 cell membrane assessed as increase in GTPgammaS binding pretreated for 30 mins followed by [35S]GTPgammaS addition for 90 mins by [35S]GTP-gammaS binding assay; format: functional, cell membranes
In short: (§2)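 Concentration-response [35S]GTPγS binding on 5 μg hCB1 or hCB2 CHOK1 membranes. Ligand, 1 μM GDP and saponin pre-incubated 30 min at room temperature, then 0.3 nM [35S]GTPγS added for 90 min at 25 °C. Filtration read-out. Three experiments in duplicate.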

Cannabinoid receptor 2 [8] = molecular target: T2, Cannabinoid receptor 2; test: Agonist activity at human recombinant CB2 receptor expressed in CHO-K1 cell membrane assessed as increase in GTPgammaS binding pretreated for 30 mins followed by [35S]GTPgammaS addition for 90 mins by [35S]GTP-gammaS binding assay; format: functional, cell membranes; in short: as §2
Homo sapiens = organism: Homo sapiens; test: Selectivity ratio of Ki for human recombinant CB2 receptor expressed in CHO-K1 cell membrane to Ki for human recombinant CB1 receptor expressed in CHO-K1 cell membrane; format: cell-based

T1 sequence (P21554 whole entry): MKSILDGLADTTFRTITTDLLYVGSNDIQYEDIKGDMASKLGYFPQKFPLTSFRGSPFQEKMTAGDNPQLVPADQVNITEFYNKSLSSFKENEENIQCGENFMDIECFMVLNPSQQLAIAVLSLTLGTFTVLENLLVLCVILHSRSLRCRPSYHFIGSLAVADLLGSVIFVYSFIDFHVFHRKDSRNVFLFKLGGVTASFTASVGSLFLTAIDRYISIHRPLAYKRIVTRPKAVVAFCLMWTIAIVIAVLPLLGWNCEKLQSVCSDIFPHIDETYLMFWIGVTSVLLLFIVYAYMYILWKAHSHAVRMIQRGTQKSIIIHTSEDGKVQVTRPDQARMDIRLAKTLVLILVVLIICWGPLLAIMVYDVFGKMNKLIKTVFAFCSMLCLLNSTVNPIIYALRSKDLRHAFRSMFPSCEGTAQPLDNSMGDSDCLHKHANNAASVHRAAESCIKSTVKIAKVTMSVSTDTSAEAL

Row | Compound | pKi (Cannabinoid receptor 2 [2]) | inhibition (Cannabinoid receptor 1 [3]; filed as agonist) [%] | inhibition (Cannabinoid receptor 2 [4]; filed as agonist) [%] | Ki (Cannabinoid receptor 1 [1]) [µM] | Emax (Cannabinoid receptor 2 [6]; filed as agonist) [%] | inhibition (Cannabinoid receptor 1 [3]) [%] | Ki (Cannabinoid receptor 2 [2]) [µM] | inhibition (Cannabinoid receptor 2 [4]) [%] | further results
1 | CCCCCc1cc(OC)c2cc(Cc3ccccn3)c(=O)oc2c1 | 7.08 | > 50 | > 50 | – | – | – | – | – | pKi (Cannabinoid receptor 1 [1]): 7.15; Emax (Cannabinoid receptor 1 [5]; filed as agonist): 46%; Emax (Cannabinoid receptor 2 [6]): 34%; pEC50 (Cannabinoid receptor 1 [7]): 6.00; pEC50 (Cannabinoid receptor 2 [8]): 6.73
2 | CCCCC1(c2cc(O)c3cc(CCC)c(=O)oc3c2)CCCC1 | 7.73 | 47 | > 50 | > 1 | 91 | – | – | – | –
3 | CCCCC1(c2cc(O)c3cc(C)c(=O)oc3c2)CCCCC1 | 6.97 | – | > 50 | > 1 | 66 | 19 | – | – | –
4 | CCCCCCC(C)(C)c1cc(O)c2cc(Cc3ccccc3C)c(=O)oc2c1 | 6.65 | 47 | > 50 | > 1 | – | – | – | – | –
5 | CCCCC1(c2cc(OC)c3cc(Cc4cccnc4)c(=O)oc3c2)CCCCC1 | – | – | – | > 1 | – | 6 | > 1 | 11 | –
6 | CCCCC(C)(C)c1cc(O)c2cc(Cc3ccccc3)c(=O)oc2c1 | – | – | – | > 1 | – | 12 | > 1 | 24 | –
7 | CCCCC1(c2cc(O)c3cc(CCC)c(=O)oc3c2)CCCCC1 | 8.19 | > 50 | > 50 | – | 62 | – | – | – | pKi (Cannabinoid receptor 1 [1]): 6.80; Emax (Cannabinoid receptor 1 [5]): 23%; pEC50 (Cannabinoid receptor 1 [7]): 5.95; pEC50 (Cannabinoid receptor 2 [8]): 8.35
8 | CCCCC(C)(C)c1cc(O)c2cc(Cc3ccccc3O)c(=O)oc2c1 | – | – | – | > 1 | – | 24 | > 1 | 37 | –
9 | CCCCc1cc2c(O)cc(C3(CCCC)CCCCC3)cc2oc1=O | 7.90 | 48 | > 50 | > 1 | 65 | – | – | – | Ratio Ki (Homo sapiens): 79
10 | CCCCC1(c2cc(O)c3cc(-c4ccccc4C)c(=O)oc3c2)CCCC1 | – | – | 43 | > 1 | – | 4 | > 1 | – | –
11 | CCCCCCC(C)(C)c1cc(OC)c2cc(Cc3ccccc3C(F)(F)F)c(=O)oc2c1 | – | – | – | > 1 | – | 26 | > 1 | 3 | –
12 | CCCCC1(c2cc(OC)c3cc(Cc4ccncc4)c(=O)oc3c2)CCCC1 | – | – | – | > 1 | – | 28 | > 1 | 9 | –
13 | CCCCC1(c2cc(OC)c3cc(CCC)c(=O)oc3c2)CCCC1 | – | – | – | > 1 | – | 32 | > 1 | 38 | –
14 | CCCCC1(c2cc(O)c3cc(Cc4ccccn4)c(=O)oc3c2)CCCCC1 | 7.14 | – | > 50 | > 1 | 68 | -7 | – | – | pEC50 (Cannabinoid receptor 2 [8]): 7.38
15 | CCCCC1(c2cc(O)c3cc(CC)c(=O)oc3c2)CCCC1 | 7.22 | – | > 50 | > 1 | 87 | 34 | – | – | –
16 | CCCCC1(c2cc(OC)c3cc(Cc4ccncc4)c(=O)oc3c2)CCCCC1 | – | – | – | > 1 | – | 26 | > 1 | 3 | –
17 | CCCCC(C)(C)c1cc(OC)c2cc(Cc3ccccc3C)c(=O)oc2c1 | – | > 50 | – | – | – | – | > 1 | 32 | pKi (Cannabinoid receptor 1 [1]): 6.66
18 | CCCCC1(c2cc(O)c3cc(Cc4cccnc4)c(=O)oc3c2)CCCC1 | 6.51 | – | > 50 | > 1 | 82 | 19 | – | – | –
19 | CCCCC1(c2cc(O)c3cc(Cc4ccncc4)c(=O)oc3c2)CCCCC1 | – | – | 46 | > 1 | – | 5 | > 1 | – | –
20 | CCCCCc1cc(OC)c2cc(Cc3cccnc3)c(=O)oc2c1 | 7.25 | > 50 | > 50 | – | 40 | – | – | – | pKi (Cannabinoid receptor 1 [1]): 6.77; Emax (Cannabinoid receptor 1 [5]; filed as agonist): 40%
21 | CCCCC1(c2cc(OC)c3cc(Cc4cccnc4)c(=O)oc3c2)CCCC1 | – | – | 40 | > 1 | – | 29 | > 1 | – | –
22 | CCCCC1(c2cc(O)c3cc(Cc4ccccn4)c(=O)oc3c2)CCCC1 | – | – | 44 | > 1 | – | 34 | > 1 | – | –
23 | CCCCC(C)(C)c1cc(OC)c2cc(Cc3ccccc3)c(=O)oc2c1 | – | > 50 | – | – | – | – | > 1 | 39 | pKi (Cannabinoid receptor 1 [1]): 6.31
24 | CCCCCc1cc(OC)c2cc(Cc3ccncc3)c(=O)oc2c1 | – | – | – | > 1 | – | 0 | > 1 | 11 | –
25 | CCCCC1(c2cc(O)c3cc(CC)c(=O)oc3c2)CCCCC1 | 7.41 | – | > 50 | > 1 | 65 | 39 | – | – | –
26 | CCCCc1cc2c(O)cc(C3(CCCC)CCCC3)cc2oc1=O | 7.86 | 50 | > 50 | 1 | 85 | – | – | – | pEC50 (Cannabinoid receptor 2 [8]): 7.74
